Experimental data reported in the EternaBench riboswitch data.

Test system: MS2 coat protein
Assay: apparent Kd, MS2 coat protein; higher = weaker binding; RNA-MaP array; FMN 200 µM where present
Summary of the method: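 Stalled E. coli RNA polymerase transcribed each design on Illumina sequencing-chip clusters. The clusters were titrated with SNAP-549-labelled MS2 coat protein, starting at 0.7 or 1.5 nM and doubling up to 3 µM, first without ligand and then with constant ligand, in 100 mM Tris-HCl pH 7.5, 80 mM KCl, 4 mM MgCl2, BSA, DTT, yeast tRNA and Tween-20. Green signal was normalised to red-channel RNA signal and to the control-cluster median Fmax. The apparent Kd is the median of filtered binding-curve fits made for each cluster.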

[1] = designed as: ON switch for flavin mononucleotide, no ligand
[2] = ligand present: flavin mononucleotide, designed as: ON switch for flavin mononucleotide
[3] = designed as: OFF switch for flavin mononucleotide, no ligand
[4] = ligand present: flavin mononucleotide, designed as: OFF switch for flavin mononucleotide

| Sequence | apparent Kd [1] [nM] | apparent Kd [2] [nM] | apparent Kd [3] [nM] | apparent Kd [4] [nM] |
| --- | --- | --- | --- | --- |
| GGUCCCUACGCACAGGAUAUUCUUUUGGCAACAUGAGGAUCACCCAUGUGUGCCGAUCAUGGUUAGAAGAAGGGUGGUAGGGACC | 20.6 | 15.7 | – | – |
| GUAUGGAGUACAGGAUAUGUAAGUUUUAAGUGUAUUGGUUAUUACUUAACAACAGAAGGGUAUUACAUGAGGAUCACCCAUGUA | 13.4 | 11 | – | – |
| CGAGUGUAAGGAUAUUCGGCGCCAGGGAACGACCUGGCGUAGAAGAAGGUACAUGAGGAUCACCCAUGUGGUUA | – | – | 178 | 18.6 |
| AUCCUACAUGAGGAUCACCCAUGUGAGGCCUCAAUAGGAUAUGCGUGUGCCUUGGCGCAUGCAGAAGGAUUGAAGC | 363 | 52.5 | – | – |
| AGUGUGUGGCAGGAUAUGCUGUUGAUUGGUGAAGCAGAAGGGUCUACAUGAGGAUCACCCAUGUAAGCGGUUGA | – | – | 53.1 | 225 |
| UGAUCGAGAGAUCUUAGAUUCUGGUAGGAUAUACAUUAUGUUUGAAAUACAUGAGGAUCACCCAUGUAGAAGGACUAGAGUCUA | – | – | 6.71 | 11.7 |
| AUGCGGUCAGGAUAUGCAUGGCGGGACUUGCGUCGUGGCGUGGAGAAGGGACAUGAGGAUCACCCAUGUGGAGC | – | – | 53.5 | 50.4 |
| AUGCUUCACACAGGAUAUACAUGAGGAUCACCCAUGUGUCCUAGGUAGCUGACACGAGCUACCCGGUAGAAGGGUGUGAAGCAU | – | – | 17 | 58.4 |
| AAAUUUAACGAAGGAUAUACAAACAUGAGGAUCACCCAUGUGUGUUUCGUGUUACUGAAAUUCGGGUAGAAGGUCGUAUACAUA | – | – | 23.4 | 18.1 |
| GAUACACAUGAGGAUCACCCAUGUGAGGAUAUGCGUACGUUGUCCGUAGGCGACGUGCGCAGAAGGCGCUUGGU | – | – | 72.2 | 75 |
| CCGGAAAGGAAGGAUAUGCUAGACGAGAGUCUAGCAGAAGGUCCUACAUGAGGAUCACCCAUGUGGCCUCCCGG | – | – | 139 | 627 |
| CUUUUGUGAGGAUAUCAGUAGUAUAUAAAUAAAAUUACUACUGAGAAGGCACAUGAGGAUCACCCAUGUUCCUC | – | – | 39.2 | 164 |
| AUCAGCUCGUCAGGAUAUACGUAACUGCGUCAGCAGUGUGGUAAGAUCACAUGAGGAUCACCCAUGUAGAAGGGACGAGCUGAU | – | – | – | 529 |
| UCAUAUAAACAAGGAUAUCAAUUAUUUACACAUCCUACAUGAGGAUCACCCAUGUUUUAAUAUUUUGAGAAGGUGUAAUGUCGG | 24 | 29.9 | – | – |
| UUGAAGCUCACAGGAUAUCAGUAUGCACGAUCUAGCGCAUUAAUGAACUGCUGAGAAGGGUGAGACAUGAGGAUCACCCAUGUA | 593 | 209 | – | – |
| GGUCGUCAUAUUAACAUGAGGAUCACCCAUGUGAAAACACAUGAGGAUAUGCAUCCUAAUUGGAUGCAGAAGGCAUGGACGACC | 23.7 | 6.49 | – | – |
| CGUCCACAUGAGGAUCACCCAUGUGAGGAUAUCCAUACCCACAACCAAUACACAUUAUGGAGAAGGCACACACA | – | – | 20.2 | 19.9 |
| CCGGAUACGGGUAGCCUGACAUGAGGAUCACCCAUGUGAUCCUAGGAUAUGGAUCCUAAUUGGAUCCAGAAGGAGGUUGGCUAC | 860 | 436 | – | – |
| GGACGUCACAUGAACAUGAGGAUCACCCAUGUGAAAACACAUGAGGAUAUGGAUCCUAAUUGGAUCCAGAAGGCAUGGACGUCC | 476 | 27.2 | – | – |
| UUUAUAUUCAGAGGAUAUUAAUGUUGUAUAAUAUAAGAAGGCUGUUUGUUUUGUAAAGUUAUUAUACAUGAGGAUCACCCAUGU | 20.6 | 16.9 | – | – |
| CCUCCACAUGAGGAUCACCCAUGUCAGGAUAUCGUGUGUGCGUUUUCGGUCUUUCGUGCGAGAAGGGACGUCUG | – | – | 68.7 | 62.9 |
| GUCAGCUCGUGAGGAUAUACAACACUGCUUCGGCAGUGUAUUAAGAUCACAUGAGGAUCACCCAUGUAGAAGGCCCGAGCUGAU | – | – | 10.2 | 139 |
| GCGUAGAUAGCAGGAUAUAUGUUUCCUACAUGAGGAUCACCCAUGUAGGUGAUCAGCCGAGAAAAGUAGAAGGGCUAUCUAUGC | 17.4 | 14.5 | – | – |
| GCACUGGAUGUAGGAUAUCAGGACGAUAAGUCCUGAGAAGGACAUGAGGAUCACCCAUGUGAUUAUACCAGUGCAAAUAAUAUA | – | – | 30.7 | 274 |

| Sequence | apparent Kd [1] [nM] | apparent Kd [2] [nM] | apparent Kd [3] [nM] | apparent Kd [4] [nM] |
| --- | --- | --- | --- | --- |
| CAACCGUUGCAGAAGGUUAAAUAAAUUCUCUUCUUGUUUACAUGAGGAUCACCCAUGUUUUUGUUGAAGGAUAUGCAAGGGUUG | – | – | 5.59 | 5.79 |
| UGUUGGAGCGAGAAGGGACGAUGGGAAGCUGUAAGCUGGCACUGUAGACAUGAGGAUCACCCAUGUCAGGAUAUUGCCGAACUA | – | – | 5.98 | 10.2 |
| GGACGUCACAUUUACAUGAGGAUCACCCAUGUCGAAAGACAUGAGGAUAUGCAUCCUAAUUGGAUGCAGAAGGCAUGGACGUCC | 335 | 245 | – | – |
| UUGUUUUGAAAUUAACAUGAGGAUCACCCAUGUCUUGACACAGAGGAUAUACAUGAAUGUAGGUAGUAGAAGGCUGUUUAGUGU | 79.5 | 60 | – | – |
| GGUGGUACAGAGAAGGCGCCGCAGCUCUUCCUCCCAUCCCAACGACAUGAGGAUCACCCAUGUAGCGAGGAUAUCUGUGCCAUC | – | – | 7.05 | 22.5 |
| GUAUCCGCUGAGGAUAUAAACUCCCUUGAGGGUUUAGAAGGCAGCACAUGAGGAUCACCCAUGUGGUAAGUUUG | – | – | 17.1 | 29.2 |
| UCGCUGCGAGGAUAUACAUGAGGAUCACCCAUGUGCGGGUCCGGGUUUUCGUCCAUUAGUAGAAGGCGCAGUGA | – | – | 369 | 46.5 |
| AAUAACAGAGGAUAUACUAUUUUAUGUAUUUAUUAUUUUAAACAUGAGGAUCACCCAUGUAGAAGGCUGAUUGA | – | – | 29.9 | 28.4 |
| UAUAUAUAGUAAGGAUAUGUAUUUAAUUUAUAAACAGAAGGUACUGACAUGAGGAUCACCCAUGUUUUAGUGUGGGCAUGUAGA | – | – | 97.9 | 147 |
| UUUACAUGAGGAUCACCCAUGUAUAGAACGGUUCAUUAAAGUGAGGAUAUACGAAAUUUAAAAUCGUAGAAGGCACUGGGUACA | 17 | 19.1 | – | – |
| GAUUUUUCUGAGGAUAUUGCAUCACCCGAUCUAUAAGAAGGCAGAACAUGAGGAUCACCCAUGUGGGUUUCUAG | – | – | 22.1 | 45.6 |
| CUUUUGUGAGGAUAUCAGUAGUAAUAUAAUAGUAUUACUACUGAGAAGGCACAUGAGGAUCACCCAUGUUCCUC | – | – | 27.4 | 50.3 |
| GAGGCCCAAACAUGAGGAUCACCCAUGUGUUUAGUCCUCACAUAGGAUAUCCACACGAGAAGUGUGGAGAAGGAUGAGGGCGUC | – | – | 49 | 101 |
| AAAAGGCAAGGAUAUACAUGAGGAUCACCCAUGUAAUUCCCGUCGGGAUGACCGAUAUGUAGAAGGUGCAUUAA | – | – | 20.1 | 43.4 |
| GCGUAACAUGAGGAUCACCCAUGUACCCGAGAAUUCGGGUGUAGAAGGGUGACCGGUCGUUUGGCACAGGAUAUACACGUUGUG | 30.1 | 16.8 | – | – |
| UGAUCGAGAGAUCUUAGAUUCUGGUAGGAUAUACAUUAUGAAAACUUUACAUGAGGAUCACCCAUGUAGAAGGACUAGAGUCUA | – | – | 7.74 | 9.74 |
| AAUAAAAUGAUGUUACAUGAGGAUCACCCAUGUAAGUGAUGGAGAAGGUCCCACGACUUGGGCGGGAAGGAUAUUCAGAGCAUA | 16.8 | 10.3 | – | – |
| AAUUUAAUACAUGAGGAUCACCCAUGUAAAUUAAUUAAGAUCAAGGAUAUCAGCUCGAAUAGAGCUGAGAAGGUGAUCACAUGU | 351 | 86.5 | – | – |
| UGUAUGGACAGAGGAUAUGCCGAUAGGCUCUACUAUCGAAGAAUCCUCACAUGAGGAUCACCCAUGUAGAAGGCUGUCCAUACU | – | – | 18.1 | 41.3 |
| UUGAACGUCGUAGGAUAUGUAGGAUAUUCCUACAUGAGGAUCACCCAUGUUGACAUGGAAGAAGGACAGAAGGACGAUGUCCAU | 567 | 7.77 | – | – |
| GGGCGACAUGAGGAUCACCCAUGUAAGGAUAUACAACUGCCCACUAAAAUCUGGGCUGGUAGAAGGUGCAGAAA | – | – | 35.7 | 42.8 |
| AAAUCGGCAGGAUAUACAUGAAAAUUAAAAAAAAAAAAAAAACAUGAGGAUCACCCAUGUAGAAGGGUCAAAAA | – | – | 88.9 | 89.2 |
| AUCCGACAUGAGGAUCACCCAUGUCAGGAUAUGGACUGACAUCGAAAGGAUGGAAGAACCAGAAGGGACUGGGC | – | – | 28.2 | 48.5 |
| GUGAAGUAAGGAUAUACAUGAGGAUCACCCAUGUGUGGGAAGGUGAUGGGAGUAGGUAGUAGAAGGUACGAGGA | – | – | 130 | 76.6 |
